Assay results taken from ChEMBL document CHEMBL3232752, “Synthesis, cytotoxicity and molecular modelling studies of new phenylcinnamide derivatives as potent inhibitors of cholinesterases” (Eur J Med Chem, 2014).

How the values were obtained:
[1] = molecular target: Acetylcholinesterase (Electrophorus electricus) (UniProt O42275); assay: (§1) Inhibition of electric eel acetylcholinesterase using acetylthiocholine iodide as substrate preincubated for 10 mins before substrate addition after 15 mins by Ellman's method; set-up: concentration or dose not given beside the values
Chain of Acetylcholinesterase (Electrophorus electricus) (O42275 24-633 limits assumed): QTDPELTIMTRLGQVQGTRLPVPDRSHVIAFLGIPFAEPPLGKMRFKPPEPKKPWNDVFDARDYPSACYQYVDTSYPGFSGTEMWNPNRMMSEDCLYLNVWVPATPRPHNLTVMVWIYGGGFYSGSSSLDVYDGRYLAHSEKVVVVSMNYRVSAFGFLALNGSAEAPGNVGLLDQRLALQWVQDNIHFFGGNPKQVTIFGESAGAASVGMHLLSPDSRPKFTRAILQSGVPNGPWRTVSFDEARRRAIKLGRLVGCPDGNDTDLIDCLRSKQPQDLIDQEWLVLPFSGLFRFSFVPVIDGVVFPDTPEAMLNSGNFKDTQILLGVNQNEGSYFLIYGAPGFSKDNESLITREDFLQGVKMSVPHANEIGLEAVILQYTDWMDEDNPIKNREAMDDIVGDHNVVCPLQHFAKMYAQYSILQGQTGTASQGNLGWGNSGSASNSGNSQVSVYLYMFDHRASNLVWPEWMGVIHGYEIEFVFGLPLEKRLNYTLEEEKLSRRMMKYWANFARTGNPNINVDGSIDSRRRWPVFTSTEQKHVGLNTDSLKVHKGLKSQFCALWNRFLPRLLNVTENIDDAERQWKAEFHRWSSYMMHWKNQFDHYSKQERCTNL

Acetylcholinesterase = Acetylcholinesterase (Electrophorus electricus, UniProt O42275); assay: as §1
Chain of Acetylcholinesterase (O42275 whole entry): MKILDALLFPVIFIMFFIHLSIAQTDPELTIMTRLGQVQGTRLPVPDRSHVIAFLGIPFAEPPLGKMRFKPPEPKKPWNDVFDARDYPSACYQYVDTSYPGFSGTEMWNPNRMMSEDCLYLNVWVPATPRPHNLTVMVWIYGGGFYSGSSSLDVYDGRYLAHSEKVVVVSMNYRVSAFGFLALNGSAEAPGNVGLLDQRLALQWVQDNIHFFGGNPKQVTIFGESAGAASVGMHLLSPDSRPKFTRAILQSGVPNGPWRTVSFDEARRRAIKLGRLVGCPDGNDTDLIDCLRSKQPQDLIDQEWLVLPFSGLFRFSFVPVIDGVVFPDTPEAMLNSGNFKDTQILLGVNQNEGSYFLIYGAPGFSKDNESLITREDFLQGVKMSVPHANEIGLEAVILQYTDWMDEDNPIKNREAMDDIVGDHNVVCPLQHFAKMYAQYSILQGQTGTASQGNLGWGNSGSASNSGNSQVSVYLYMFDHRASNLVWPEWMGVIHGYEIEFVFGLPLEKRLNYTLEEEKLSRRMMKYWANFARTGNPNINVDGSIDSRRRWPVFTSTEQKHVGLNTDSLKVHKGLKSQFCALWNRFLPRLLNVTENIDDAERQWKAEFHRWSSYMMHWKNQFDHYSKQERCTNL

Cholinesterase = Cholinesterase (Homo sapiens, UniProt P06276); assay: Inhibition of human BChE using butyrylthiocholine iodide as substrate preincubated for 10 mins before substrate addition after 15 mins by Ellman's method; set-up: concentration or dose not given beside the values
Chain of Cholinesterase (P06276 whole entry): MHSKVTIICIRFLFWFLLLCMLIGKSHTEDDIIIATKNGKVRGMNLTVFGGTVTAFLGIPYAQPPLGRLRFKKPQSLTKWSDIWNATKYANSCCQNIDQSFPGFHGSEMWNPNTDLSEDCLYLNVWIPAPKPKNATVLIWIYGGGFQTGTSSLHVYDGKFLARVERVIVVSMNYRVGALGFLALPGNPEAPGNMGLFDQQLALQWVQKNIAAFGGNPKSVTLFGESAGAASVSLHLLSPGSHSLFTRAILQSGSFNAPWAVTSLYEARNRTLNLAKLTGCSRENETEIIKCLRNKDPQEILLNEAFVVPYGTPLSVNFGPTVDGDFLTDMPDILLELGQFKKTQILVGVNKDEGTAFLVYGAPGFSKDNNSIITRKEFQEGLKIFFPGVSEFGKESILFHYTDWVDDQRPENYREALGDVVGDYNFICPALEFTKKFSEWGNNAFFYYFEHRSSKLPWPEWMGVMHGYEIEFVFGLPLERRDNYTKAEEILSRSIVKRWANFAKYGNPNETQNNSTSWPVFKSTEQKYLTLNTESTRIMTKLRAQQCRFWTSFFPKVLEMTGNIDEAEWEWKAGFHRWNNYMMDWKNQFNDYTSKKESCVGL

NCI-H157 [2] = assay: Antiproliferative activity against human NCI-H157 cells at 1 uM after 48 hrs by SRB assay; assay type: functional
Procedure, shortened: (§2)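 H157 lung carcinoma cells were seeded at 10⁴ cells per well in 96-well plates and grown 24 h at 37 °C in 5% CO₂ to a monolayer. Compounds were added at […]. Cells were fixed, stained with 0.4% w/v sulforhodamine B in 1% acetic acid for 30 min at room temperature, rinsed in acetic acid, and the dye dissolved in 10 mM Tris base for 10 min.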

NCI-H157 [3] = assay: Antiproliferative activity against human NCI-H157 cells at 100 uM after 48 hrs by SRB assay; assay type: functional; procedure, shortened: as §2

Structure (SMILES) | inhibition [1] | IC50 (Acetylcholinesterase) | inhibition (Cholinesterase) | further results
COc1cc(NC(=O)/C=C/c2c(Cl)cccc2[N+](=O)[O-])cc(OC)c1OC | 34.2% |  |  | 
COc1cc(NC(=O)/C=C/c2ccccc2OCc2ccccc2)cc(OC)c1OC |  | 0.29 µM | 32.1% | 
COc1cc(NC(=O)/C=C/c2cccc(O)c2O)cc(OC)c1OC | 31.2% |  | 41.2% | 
COc1cc(NC(=O)/C=C/c2ccc(O)cc2O)cc(OC)c1OC | 36.6% |  | 18.2% | 
COc1cc(NC(=O)/C=C/c2ccc(O)c(O)c2)cc(OC)c1OC | 36.4% |  | 34.6% | 
COc1cc(NC(=O)/C=C/c2cc(O)ccc2O)cc(OC)c1OC | 30.3% |  | 36.2% | Activity (NCI-H157 [2]): 60%
COc1cc(NC(=O)/C=C/c2c(F)cccc2Cl)cc(OC)c1OC | 34.1% |  |  | IC50 (Cholinesterase): 1.32 µM; Activity (NCI-H157 [2]): 66%
COc1cc(NC(=O)/C=C/c2ccc(OCc3ccccc3)cc2)cc(OC)c1OC |  | 3.72 µM | 33.5% | 
COc1cccc(/C=C/C(=O)Nc2cc(OC)c(OC)c(OC)c2)c1 |  | 12.9 µM | 41.8% | 
COc1cc(NC(=O)/C=C/c2ccc(NOC(C)=O)cc2)cc(OC)c1OC |  | 12.5 µM |  | IC50 (Cholinesterase): 3.85 µM
COc1cc(NC(=O)/C=C/c2ccc(OCc3ccccc3)cc2O)cc(OC)c1OC |  | 1.59 µM | 27.2% | 
COc1cc(NC(=O)/C=C/c2ccc(Cl)cc2)cc(OC)c1OC |  | 31.2 µM | 25.7% | 
COc1cc(NC(=O)/C=C/c2cccc([N+](=O)[O-])c2)cc(OC)c1OC |  | 3.24 µM | 26.2% | 
COc1ccc(/C=C/C(=O)Nc2cc(OC)c(OC)c(OC)c2)cc1[N+](=O)[O-] |  | 6.69 µM | 28.1% | Activity (NCI-H157 [2]): 66%
COc1cccc(/C=C/C(=O)Nc2cc(OC)c(OC)c(OC)c2)c1O |  | 6.22 µM |  | IC50 (Cholinesterase): 5.19 µM
COc1ccc(/C=C/C(=O)Nc2cc(OC)c(OC)c(OC)c2)cc1OCc1ccccc1 |  | 6.02 µM | 31.1% | Activity (NCI-H157 [2]): 61%
CN(C)C(=O)Oc1cccc([N+](C)(C)C)c1 [NEOSTIGMINE] |  | 22 µM |  | IC50 (Cholinesterase): 49.1 µM
C=CCOc1ccccc1/C=C/C(=O)Nc1cc(OC)c(OC)c(OC)c1 |  | 1.41 µM | 24.8% | 
COc1cc(NC(=O)/C=C/c2cccc(OC(C)=O)c2)cc(OC)c1OC | 29.2% |  |  | IC50 (Cholinesterase): 1.25 µM
CC[C@]1(O)C[C@H]2CN(CCc3c([nH]c4ccccc34)[C@@](C(=O)OC)(c3cc4c(cc3OC)N(C=O)[C@H]3[C@@](O)(C(=O)OC)[C@H](OC(C)=O)[C@]5(CC)C=CCN6CC[C@]43[C@@H]65)C2)C1 [VINCRISTINE] |  |  |  | Activity (NCI-H157 [3]): 46%
COc1cc(NC(=O)/C=C/c2cccc(OCc3ccccc3)c2)cc(OC)c1OC |  | 6.52 µM |  | IC50 (Cholinesterase): 3.93 µM
COc1cc(/C=C/C(=O)Nc2cc(OC)c(OC)c(OC)c2)ccc1OCc1ccccc1 |  | 12.6 µM | 32.8% | 
C=CCOc1ccc(/C=C/C(=O)Nc2cc(OC)c(OC)c(OC)c2)cc1 | 33.6% |  | 32.6% | 
COc1cc(NC(=O)/C=C/c2c(O)cccc2[N+](=O)[O-])cc(OC)c1OC |  | 12.8 µM | 35.4% | 
COc1ccc(/C=C/C(=O)Nc2cc(OC)c(OC)c(OC)c2)cc1O |  | 4.22 µM |  | IC50 (Cholinesterase): 7.65 µM
COc1cc(NC(=O)/C=C/c2ccc(OC(C)=O)cc2)cc(OC)c1OC | 36.5% |  | 37.4% | 
COc1cc(/C=C/C(=O)Nc2cc(OC)c(OC)c(OC)c2)ccc1OC(C)=O |  | 4.98 µM | 31.1% | 
